Experiment [1] deals with GABA-A receptor; anion channel. In words: In vitro affinity against Benzodiazepine receptor binding to rat cortical membranes (using [3H]- flumazenil as radioligand). In a few lines:
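Male Wistar rat (~200 g) cerebral cortex membranes, washed in Tris-citrate 50 mM pH 7.1, 2 mg original tissue/mL. Filtered, then scintillation counting. Duplicates.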

Experiment [2] deals with GABA-A receptor; anion channel (Rattus norvegicus) (UniProt O09028+P15431+P18506+P18508+P19969+P20236+P23574+P23576+P28471+P28473+P30191+P62813+P63079+P63138+Q91ZM7+Q9ES14). Put plainly: Ratio of Ki value without GABA and Ki value in the presence of GABA. It is filed as protein-complex assay.

As for `Cc1ccc2oc(-c3ccccc3)cc(=O)c2c1` [6-METHYLFLAVONE], in experiment [1], the Ki amounted to 125 nM. Moreover, the GABA ratio in experiment [2] was 0.98.

Compound `O=c1cc(-c2ccccc2)oc2cc(O)ccc12` [7-HYDROXYFLAVONE] registered an inhibition constant Ki in experiment [1] of 4200 nM. In addition, the GABA ratio in experiment [2] came out at 1.14.

Take `O=c1cc(-c2ccccc2)oc2ccc3ccccc3c12` [BETA-NAPHTHOFLAVONE]: the Ki in experiment [1] stood at 1480 nM. Besides, the GABA ratio in experiment [2] was determined as 1.28.

On to `O=c1cc(-c2ccccc2)oc2ccc(O)cc12` [6-HYDROXYFLAVONE], for which the Ki in experiment [1] was 400 nM. Also, the GABA ratio in experiment [2] worked out at 1.06.

As to `Cc1ccc2oc(-c3cccc([N+](=O)[O-])c3)cc(=O)c2c1`, the Ki in experiment [1] was found to be 5.6 nM. Further, in experiment [2], the GABA ratio amounted to 0.72.

For `Cc1ccc2oc(-c3ccc([N+](=O)[O-])cc3)cc(=O)c2c1`, in experiment [1], the Ki turned out to be 7300 nM.

With `O=c1cc(-c2cccc([N+](=O)[O-])c2)oc2ccc([N+](=O)[O-])cc12`, in experiment [2], the GABA ratio is 1.3.

With `O=c1cc(-c2ccccc2)oc2cccc(O)c12` [5-HYDROXYFLAVONE], the inhibition constant Ki in experiment [1] is 1900 nM. Further, in experiment [2], the GABA ratio came to 1.03.

Take `COc1ccc2oc(-c3ccccc3)cc(=O)c2c1` [6-METHOXYFLAVONE]: the Ki in experiment [1] came out at 570 nM. Also, the GABA ratio in experiment [2] stood at 1.51.

Take `O=c1cc(-c2cccc([N+](=O)[O-])c2)oc2ccc(Br)cc12`: the GABA ratio in experiment [2] was determined as 1.4.

For `Cc1ccc2sc(-c3ccccc3)cc(=O)c2c1`, in experiment [1], the affinity, expressed as Ki, was 310 nM. For the same compound, in experiment [2], the GABA ratio was 1.35.

`Cc1ccc2oc(-c3ccccc3[N+](=O)[O-])cc(=O)c2c1`: affinity in experiment [1] was put at a Ki of 1000 nM. Also, in experiment [2], the GABA ratio worked out at 1.49.

As to `Cc1cccc(-c2cc(=O)c3cc(C)ccc3o2)c1`, the Ki in experiment [1] amounted to 29 nM. Also, the GABA ratio in experiment [2] was determined as 1.63.

In experiment [1], `O=c1cc(-c2ccccc2)oc2ccccc12` [FLAVONE] had a Ki of 4200 nM. Also, in experiment [2], the GABA ratio worked out at 1.05.

In experiment [1], `O=c1cc(-c2ccccc2)oc2ccc(Br)cc12` [6-BROMOFLAVONE] returned a Ki of 70 nM. Besides, the GABA ratio in experiment [2] stood at 1.8.

On to `O=c1c(Br)c(-c2ccccc2)oc2ccccc12`, for which the Ki in experiment [1] is over 75000 nM.

Take `O=c1cc(-c2ccc([N+](=O)[O-])cc2)oc2ccc([N+](=O)[O-])cc12`: the Ki in experiment [1] stood at 17000 nM.

The compound `O=c1cc(-c2ccccc2)oc2cc(O)cc(O)c12` [CHRYSIN] came in with an inhibitory constant (Ki) in experiment [1] of 920 nM. In experiment [2], the GABA ratio stood at 0.9.

In experiment [1], `Cc1ccc2sc(-c3cccc([N+](=O)[O-])c3)cc(=O)c2c1` gave a Ki of 33 nM. In experiment [2], the GABA ratio amounted to 1.51.

On to `CCc1c(C(=O)OC)ncc2[nH]c3cc(OC)c(OC)cc3c12`, for which the Ki in experiment [1] was found to be 7.6 nM. The GABA ratio in experiment [2] was determined as 0.57.

For `Cc1ccc2oc(-c3cccc([N+](=O)[O-])c3)cc(=O)c2c1[N+](=O)[O-]`, the Ki in experiment [1] turned out to be 1.9 nM. In addition, the GABA ratio in experiment [2] was found to be 1.41.

`O=c1cc(-c2ccc(O)cc2)oc2cc(O)cc(O)c12` [APIGENIN] gave a Ki in experiment [1] of 770 nM. The GABA ratio in experiment [2] was determined as 1.03.

One may read the Ki as the equilibrium dissociation constant of an inhibitor or competing ligand from its target. A high value points to weaker binding.

(Values after ChEMBL document CHEMBL1132447, “Structure-activity relationships and molecular modeling analysis of flavonoids binding to the benzodiazepine site of the rat brain GABA(A) receptor complex” (J Med Chem, 1999).)
